Reference: ChEMBL document CHEMBL4627411, “Novel Piperidinyl-Azetidines as Potent and Selective CCR4 Antagonists Elicit Antitumor Response as a Single Agent and in Combination with Checkpoint Inhibitors” (J Med Chem, 2020)
pIC50: −log10 of the molar value. Active and inactive are the calls of the source. The calls are words filed in the database; no cut-off is given here.

What was measured:
[1] = molecular target: C-C chemokine receptor type 1 (Homo sapiens) (UniProt P32246); experiment: Antagonist activity at human Gi/G0-coupled CCR1 receptor assessed as inhibition of CCL3-induced beta arrestin2 recruitment at 500 nM preincubated for 30 mins followed by CCL3 stimulation and measured after 90 to 180 mins by pathhunter assay
Chain of C-C chemokine receptor type 1 (Homo sapiens) (P32246 whole entry): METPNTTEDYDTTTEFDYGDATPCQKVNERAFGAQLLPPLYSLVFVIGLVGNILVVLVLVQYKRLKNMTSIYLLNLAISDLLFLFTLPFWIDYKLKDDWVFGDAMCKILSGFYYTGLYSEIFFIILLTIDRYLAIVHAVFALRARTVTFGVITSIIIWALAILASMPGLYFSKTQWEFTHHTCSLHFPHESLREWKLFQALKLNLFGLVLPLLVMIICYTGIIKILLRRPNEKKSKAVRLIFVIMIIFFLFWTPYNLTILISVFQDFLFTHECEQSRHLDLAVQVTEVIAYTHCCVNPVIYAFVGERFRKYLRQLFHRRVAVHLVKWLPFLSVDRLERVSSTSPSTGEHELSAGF

[2] = Metabolic stability in human hepatocytes assessed as parent compound remaining at 1 uM after 60 mins by LC-MS/MS analysis; format: ADME, cell-based, Hepatocyte; conditions: read-out: Stability
In short: (§1)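 Hepatocytes (human or rat). Compound incubated for 60 min; value is % parent remaining.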

Cytochrome P450 = experiment: Induction of CYP450 (unknown origin); format: ADME, protein assay; conditions: human
[3] = Clearance in mouse at 0.5 mg/kg, iv; format: ADME, organism-based; conditions: in vivo
Panc02 = experiment: Antitumor activity against mouse Panc02 cells implanted in po dosed C57BL/6 mouse assessed as inhibition of GFP-positive Treg cell migration in to tumor micro environment administered 30 mins prior to Treg cell population addition followed by daily compound dosing for 5 days and measured on day 6 by flow cytometry analysis; format: functional, organism-based
In short: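 Pan02 pancreatic ductal adenocarcinoma mice. Oral compound at several doses; adoptively transferred GFP+ iTreg counted in the tumor, with spleen, skin and lung also examined.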

[4] = molecular target: C-X-C chemokine receptor type 2 (Homo sapiens) (UniProt P25025); experiment: Antagonist activity at human Gi/G0-coupled CXCR2 assessed as inhibition of CXCL8-induced beta arrestin2 recruitment at 500 nM preincubated for 30 mins followed by CXCL8 stimulation and measured after 90 to 180 mins by pathhunter assay
[5] = Oral bioavailability in mouse at 2 mg/kg; format: ADME, organism-based; conditions: in vivo
Cytochrome P450 1A2 = Cytochrome P450 1A2 (Homo sapiens, UniProt P05177); experiment: Inhibition of CYP1A2 in human liver microsomes using phenacetin as substrate incubated for 20 mins in presence of NADPH by LC-MS/MS analysis; format: ADME
Chain of Cytochrome P450 1A2 (P05177 whole entry): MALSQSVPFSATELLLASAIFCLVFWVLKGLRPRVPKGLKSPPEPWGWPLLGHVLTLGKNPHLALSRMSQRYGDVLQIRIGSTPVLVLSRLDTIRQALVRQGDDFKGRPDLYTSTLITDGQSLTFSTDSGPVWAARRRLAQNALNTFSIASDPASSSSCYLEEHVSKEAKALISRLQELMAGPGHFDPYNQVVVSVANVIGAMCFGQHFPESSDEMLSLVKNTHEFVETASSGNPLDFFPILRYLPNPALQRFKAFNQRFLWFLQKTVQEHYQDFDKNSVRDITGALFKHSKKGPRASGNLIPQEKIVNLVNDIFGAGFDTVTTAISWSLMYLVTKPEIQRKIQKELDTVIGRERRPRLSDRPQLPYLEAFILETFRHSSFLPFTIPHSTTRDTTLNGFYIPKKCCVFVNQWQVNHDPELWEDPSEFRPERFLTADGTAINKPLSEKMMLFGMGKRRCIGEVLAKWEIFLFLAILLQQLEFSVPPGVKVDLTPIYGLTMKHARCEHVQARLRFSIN

[6] = Clearance in rat at 0.5 mg/kg, iv; format: ADME, organism-based; conditions: in vivo
In short: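 Rat in vivo PK. Single IV dose of 0.5 mg/kg; clearance in mL/min/kg.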

[7] = molecular target: C-C chemokine receptor type 4 (Homo sapiens) (UniProt P51679); experiment: Antagonist activity at human Gi/G0-coupled CCR4 receptor expressed in CHO-K1 cells assessed as inhibition of CCL22-induced beta arrestin2 recruitment at 500 nM preincubated for 30 mins followed by CCL22 stimulation and measured after 90 to 180 mins by pathhunter assay; format: cell-based
[8] = molecular target: C-C chemokine receptor type 7 (Homo sapiens) (UniProt P32248); experiment: Antagonist activity at human Gi/G0-coupled CCR7 receptor assessed as inhibition of CCL19-induced beta arrestin2 recruitment at 500 nM preincubated for 30 mins followed by CCL19 stimulation and measured after 90 to 180 mins by pathhunter assay
Chain of C-C chemokine receptor type 7 (Homo sapiens) (P32248 whole entry): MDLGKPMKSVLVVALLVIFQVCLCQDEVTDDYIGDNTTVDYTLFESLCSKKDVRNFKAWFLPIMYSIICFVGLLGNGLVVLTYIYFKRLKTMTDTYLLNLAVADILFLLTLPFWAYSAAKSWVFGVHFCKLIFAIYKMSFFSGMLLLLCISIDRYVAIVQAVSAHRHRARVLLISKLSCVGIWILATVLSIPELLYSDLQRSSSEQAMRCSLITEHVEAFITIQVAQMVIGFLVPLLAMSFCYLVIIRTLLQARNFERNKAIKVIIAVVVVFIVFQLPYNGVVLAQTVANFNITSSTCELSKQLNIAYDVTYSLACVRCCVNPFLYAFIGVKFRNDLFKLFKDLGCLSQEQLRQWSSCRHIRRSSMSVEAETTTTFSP

[9] = molecular target: C-X-C chemokine receptor type 4 (Homo sapiens) (UniProt P61073); experiment: Antagonist activity at human Gi/G0-coupled CXCR4 assessed as inhibition of CXCL12-induced beta arrestin2 recruitment at 500 nM preincubated for 30 mins followed by CXCL12 stimulation and measured after 90 to 180 mins by pathhunter assay
Chain of C-X-C chemokine receptor type 4 (Homo sapiens) (P61073 whole entry): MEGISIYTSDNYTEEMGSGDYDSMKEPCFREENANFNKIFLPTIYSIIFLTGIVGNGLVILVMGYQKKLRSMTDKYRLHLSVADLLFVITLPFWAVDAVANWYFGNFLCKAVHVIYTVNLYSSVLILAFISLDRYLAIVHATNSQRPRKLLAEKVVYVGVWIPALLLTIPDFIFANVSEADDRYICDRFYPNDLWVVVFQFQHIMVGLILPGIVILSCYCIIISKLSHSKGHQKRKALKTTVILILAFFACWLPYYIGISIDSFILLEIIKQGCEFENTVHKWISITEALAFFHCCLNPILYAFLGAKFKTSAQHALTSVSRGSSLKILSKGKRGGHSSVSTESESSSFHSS

[10] = Volume of distribution at steady state in mouse at 0.5 mg/kg, iv; format: ADME, organism-based; conditions: in vivo, read-out: Vdss
[11] = Half life in dog at 0.5 mg/kg, iv; format: ADME, organism-based, Canis lupus familiaris; conditions: in vivo
[12] = molecular target: C-X-C chemokine receptor type 6 (Homo sapiens) (UniProt O00574); experiment: Antagonist activity at human Gi/G0-coupled CXCR6 assessed as inhibition of CXCL16-induced beta arrestin2 recruitment at 500 nM preincubated for 30 mins followed by CXCL16 stimulation and measured after 90 to 180 mins by pathhunter assay
Chain of C-X-C chemokine receptor type 6 (Homo sapiens) (O00574 whole entry, looked up): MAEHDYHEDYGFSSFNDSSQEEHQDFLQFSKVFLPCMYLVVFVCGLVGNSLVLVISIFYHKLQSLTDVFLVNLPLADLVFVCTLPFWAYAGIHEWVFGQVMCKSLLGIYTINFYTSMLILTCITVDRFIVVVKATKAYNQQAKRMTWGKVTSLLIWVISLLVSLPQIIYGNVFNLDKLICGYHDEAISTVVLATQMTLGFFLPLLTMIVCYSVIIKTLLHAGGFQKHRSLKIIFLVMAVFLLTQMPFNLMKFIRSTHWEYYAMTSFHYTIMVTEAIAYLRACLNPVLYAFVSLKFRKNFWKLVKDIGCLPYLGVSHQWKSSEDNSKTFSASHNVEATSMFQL

[13] = molecular target: C-C chemokine receptor type 6 (Homo sapiens) (UniProt P51684); experiment: Antagonist activity at human Gi/G0-coupled CCR6 receptor expressed in CHOK1 cells assessed as inhibition of CCL20-induced beta arrestin2 recruitment at 500 nM preincubated for 30 mins followed by CCL20 stimulation and measured after 90 to 180 mins by pathhunter assay; format: cell-based; conditions: CHO-K1
Chain of C-C chemokine receptor type 6 (Homo sapiens) (P51684 whole entry): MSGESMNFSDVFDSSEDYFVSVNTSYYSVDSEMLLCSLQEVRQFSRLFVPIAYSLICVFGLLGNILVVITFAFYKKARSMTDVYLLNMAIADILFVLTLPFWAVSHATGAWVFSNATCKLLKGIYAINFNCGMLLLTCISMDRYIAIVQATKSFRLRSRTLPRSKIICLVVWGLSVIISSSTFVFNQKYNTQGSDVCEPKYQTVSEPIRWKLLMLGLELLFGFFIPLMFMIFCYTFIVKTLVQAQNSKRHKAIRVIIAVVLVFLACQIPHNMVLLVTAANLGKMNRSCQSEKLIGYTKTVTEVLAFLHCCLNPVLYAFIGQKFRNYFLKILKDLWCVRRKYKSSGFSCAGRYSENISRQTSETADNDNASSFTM

[14] = molecular target: C-C chemokine receptor type 8 (Homo sapiens) (UniProt P51685); experiment: Antagonist activity at human CCR8 receptor assessed as inhibition of CCL1-induced beta arrestin2 recruitment at 500 nM preincubated for 30 mins followed by CCL1 stimulation and measured after 90 to 180 mins by pathhunter assay
Chain of C-C chemokine receptor type 8 (Homo sapiens) (P51685 whole entry): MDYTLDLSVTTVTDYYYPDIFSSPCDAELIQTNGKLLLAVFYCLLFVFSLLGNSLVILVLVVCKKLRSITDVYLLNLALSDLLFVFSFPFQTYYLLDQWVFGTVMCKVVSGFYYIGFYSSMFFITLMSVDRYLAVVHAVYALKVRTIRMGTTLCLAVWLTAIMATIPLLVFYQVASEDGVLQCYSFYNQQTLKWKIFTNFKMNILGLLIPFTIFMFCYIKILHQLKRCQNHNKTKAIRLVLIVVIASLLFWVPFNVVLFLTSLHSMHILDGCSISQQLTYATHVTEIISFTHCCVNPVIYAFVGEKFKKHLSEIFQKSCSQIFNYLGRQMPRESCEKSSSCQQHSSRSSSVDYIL

[15] = molecular target: C-X-C chemokine receptor type 3 (Homo sapiens) (UniProt P49682); experiment: Antagonist activity at human Gi/G0-coupled CXCR3 assessed as inhibition of CXCL11-induced beta arrestin2 recruitment at 500 nM preincubated for 30 mins followed by CXCL11 stimulation and measured after 90 to 180 mins by pathhunter assay
Chain of C-X-C chemokine receptor type 3 (Homo sapiens) (P49682 whole entry): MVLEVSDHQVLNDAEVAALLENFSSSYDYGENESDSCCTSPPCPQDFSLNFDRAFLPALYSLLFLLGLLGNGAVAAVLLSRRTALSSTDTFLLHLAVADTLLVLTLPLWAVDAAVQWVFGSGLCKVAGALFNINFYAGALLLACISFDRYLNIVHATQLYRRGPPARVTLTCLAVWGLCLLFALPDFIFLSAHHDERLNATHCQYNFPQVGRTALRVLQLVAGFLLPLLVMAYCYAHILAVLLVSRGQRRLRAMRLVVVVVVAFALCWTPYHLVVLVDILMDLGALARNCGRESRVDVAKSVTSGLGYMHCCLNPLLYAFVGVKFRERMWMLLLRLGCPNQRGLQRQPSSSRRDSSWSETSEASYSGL

Cytochrome P450 3A4 = Cytochrome P450 3A4 (Homo sapiens, UniProt P08684); experiment: Inhibition of CYP3A4 in human liver microsomes using midazolam hydrochloride as substrate incubated for 20 mins in presence of NADPH by LC-MS/MS analysis; format: ADME
Chain of Cytochrome P450 3A4 (P08684 whole entry): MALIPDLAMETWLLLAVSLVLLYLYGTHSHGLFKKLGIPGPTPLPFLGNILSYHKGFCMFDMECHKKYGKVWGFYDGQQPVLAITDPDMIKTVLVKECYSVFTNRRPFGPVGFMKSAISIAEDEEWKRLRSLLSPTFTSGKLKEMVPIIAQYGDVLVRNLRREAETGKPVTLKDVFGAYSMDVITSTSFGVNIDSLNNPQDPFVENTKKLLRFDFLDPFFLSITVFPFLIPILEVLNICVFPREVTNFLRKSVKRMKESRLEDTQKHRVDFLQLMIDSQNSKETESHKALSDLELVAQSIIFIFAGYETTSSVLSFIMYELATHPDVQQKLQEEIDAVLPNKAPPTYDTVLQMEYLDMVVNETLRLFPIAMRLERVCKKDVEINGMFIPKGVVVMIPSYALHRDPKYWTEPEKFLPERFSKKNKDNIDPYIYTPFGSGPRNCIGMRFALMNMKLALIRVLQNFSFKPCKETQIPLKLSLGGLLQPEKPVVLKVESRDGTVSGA

[16] = molecular target: CX3C chemokine receptor 1 (Homo sapiens) (UniProt P49238); experiment: Antagonist activity at human Gi/G0-coupled CX3CR1 expressed in CHOK1 cells assessed as inhibition of CX3CL1-induced beta arrestin2 recruitment at 500 nM preincubated for 30 mins followed by CX3CL1 stimulation and measured after 90 to 180 mins by pathhunter assay; format: cell-based; conditions: CHO-K1
Chain of CX3C chemokine receptor 1 (Homo sapiens) (P49238 whole entry): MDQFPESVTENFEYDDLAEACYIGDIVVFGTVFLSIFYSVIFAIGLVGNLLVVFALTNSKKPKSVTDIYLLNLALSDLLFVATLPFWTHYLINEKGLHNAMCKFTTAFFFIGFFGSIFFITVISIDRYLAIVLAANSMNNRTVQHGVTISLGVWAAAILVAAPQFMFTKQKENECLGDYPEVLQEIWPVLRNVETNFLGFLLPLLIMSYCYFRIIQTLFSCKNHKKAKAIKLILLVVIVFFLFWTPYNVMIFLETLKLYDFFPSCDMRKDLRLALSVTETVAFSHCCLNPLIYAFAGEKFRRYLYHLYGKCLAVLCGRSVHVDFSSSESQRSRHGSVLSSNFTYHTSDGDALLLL

[17] = molecular target: T1, C-C chemokine receptor type 4 (Homo sapiens, UniProt P51679); experiment: Antagonist activity at human CCR4 expressed in rat chem-5 cells assessed as inhibition of CCL22-induced calcium flux measured at 2.5 secs time interval for 45 secs by calcium 6 dye-based FLIPR assay; format: functional, cell-based
T1 sequence (P51679 whole entry): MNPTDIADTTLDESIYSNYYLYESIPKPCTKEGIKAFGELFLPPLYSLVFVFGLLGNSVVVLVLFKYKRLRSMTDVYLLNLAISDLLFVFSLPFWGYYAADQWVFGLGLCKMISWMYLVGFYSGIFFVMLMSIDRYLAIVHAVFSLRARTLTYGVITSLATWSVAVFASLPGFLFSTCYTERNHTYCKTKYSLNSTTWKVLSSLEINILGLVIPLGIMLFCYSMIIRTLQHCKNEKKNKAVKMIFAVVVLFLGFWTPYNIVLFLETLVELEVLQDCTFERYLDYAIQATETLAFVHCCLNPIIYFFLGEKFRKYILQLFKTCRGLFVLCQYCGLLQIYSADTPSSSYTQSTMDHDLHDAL
In short: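 Primary calcium flux assay for CCR4 antagonism, run in the absence of serum.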

[18] = molecular target: C-C chemokine receptor type 9 (Homo sapiens) (UniProt P51686); experiment: Antagonist activity at human Gi/G0-coupled CCR9 receptor expressed in CHOK1 cells assessed as inhibition of CCL25-induced beta arrestin2 recruitment at 500 nM preincubated for 30 mins followed by CCL25 stimulation and measured after 90 to 180 mins by pathhunter assay; format: cell-based; conditions: CHO-K1
Chain of C-C chemokine receptor type 9 (Homo sapiens) (P51686 whole entry): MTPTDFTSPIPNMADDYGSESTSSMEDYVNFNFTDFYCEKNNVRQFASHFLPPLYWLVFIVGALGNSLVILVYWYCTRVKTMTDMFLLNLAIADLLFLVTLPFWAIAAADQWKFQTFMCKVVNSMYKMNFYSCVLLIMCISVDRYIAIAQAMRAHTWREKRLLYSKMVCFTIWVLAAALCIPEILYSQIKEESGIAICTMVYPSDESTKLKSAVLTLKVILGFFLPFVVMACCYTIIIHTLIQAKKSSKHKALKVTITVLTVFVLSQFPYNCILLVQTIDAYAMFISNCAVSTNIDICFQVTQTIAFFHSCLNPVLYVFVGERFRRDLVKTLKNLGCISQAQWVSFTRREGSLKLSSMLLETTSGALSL

[19] = molecular target: Chemerin-like receptor 1 (Homo sapiens) (UniProt Q99788); experiment: Antagonist activity at human CMKLR1 expressed in CHOK1 cells assessed as inhibition of chemerin-induced beta arrestin2 recruitment at 500 nM preincubated for 30 mins followed by chemerin stimulation and measured after 90 to 180 mins by pathhunter assay; format: cell-based; conditions: CHO-K1
Chain of Chemerin-like receptor 1 (Homo sapiens) (Q99788 whole entry): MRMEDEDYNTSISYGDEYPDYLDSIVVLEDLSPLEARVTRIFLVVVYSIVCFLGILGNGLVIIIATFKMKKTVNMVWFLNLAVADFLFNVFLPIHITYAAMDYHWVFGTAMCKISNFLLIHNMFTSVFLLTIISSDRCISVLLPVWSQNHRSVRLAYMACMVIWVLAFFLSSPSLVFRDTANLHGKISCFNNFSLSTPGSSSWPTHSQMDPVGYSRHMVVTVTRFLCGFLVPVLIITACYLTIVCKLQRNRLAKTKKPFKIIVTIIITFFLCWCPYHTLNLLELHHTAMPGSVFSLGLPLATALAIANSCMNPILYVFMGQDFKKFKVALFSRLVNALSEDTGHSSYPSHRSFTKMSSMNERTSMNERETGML

[20] = Metabolic stability in rat hepatocytes assessed as parent compound remaining at 1 uM after 60 mins by LC-MS/MS analysis; format: ADME, cell-based, Hepatocyte; conditions: read-out: Stability; in short: as §1
[21] = Clearance in cynomolgus monkey at 0.5 mg/kg, iv; format: ADME, organism-based, Macaca fascicularis; conditions: in vivo

## C[C@H](c1ccc(Cl)cc1Cl)n1nc(C#N)c2ncc(N3CC([C@H]4CCCN(CCO)C4)C3)nc21
[1]
  Activity: inactive
[2]
  remaining at 1 h, 1 µM: 91%
Cytochrome P450
  Activity: Not Active
[3]
  clearance: 10.2 mL/min/kg
Panc02
  Activity: Dose-dependent effect
[4]
  Activity: inactive
[5]
  bioavailability: 29%
Cytochrome P450 1A2
  pIC50: < 4.40
[6]
  clearance: 47.6 mL/min/kg
[7]
  Activity: Active
[8]
  Activity: inactive
[9]
  Activity: inactive
[10]
  Vd: 5.2 L/kg
[11]
  half-life: 12.7 h
[12]
  Activity: inactive
[13]
  Activity: inactive
[14]
  Activity: inactive
[15]
  Activity: inactive
Cytochrome P450 3A4
  pIC50: < 4.40
[16]
  Activity: inactive
[17]
  pIC50: 7.66
[18]
  Activity: inactive
[19]
  Activity: inactive
[20]
  remaining at 1 h, 1 µM: 73%
[21]
  clearance: 3.7 mL/min/kg
